Test [1] has as its target T1, Thymidylate synthase (Lactobacillus casei, UniProt P00469).
T1 sequence (P00469 whole entry): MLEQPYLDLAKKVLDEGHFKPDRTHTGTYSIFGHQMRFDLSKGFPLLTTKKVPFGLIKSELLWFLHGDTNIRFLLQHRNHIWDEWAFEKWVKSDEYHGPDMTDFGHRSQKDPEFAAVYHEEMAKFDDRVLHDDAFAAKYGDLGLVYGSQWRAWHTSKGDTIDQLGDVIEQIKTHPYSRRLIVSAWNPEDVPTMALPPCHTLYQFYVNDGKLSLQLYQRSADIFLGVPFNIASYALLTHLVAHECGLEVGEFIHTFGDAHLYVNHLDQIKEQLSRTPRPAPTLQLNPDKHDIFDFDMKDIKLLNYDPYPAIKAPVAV
Kind of test: Inhibitory activity against thymidylate Synthase from Lactobacillus casei. Also on record: species or system Lacticaseibacillus casei.

Test [2] has as its target Dihydrofolate reductase (Lactobacillus casei, UniProt P00381). Description: Inhibitory activity against dihydro folate reductase from Lactobacillus casei. Also on record: species or system Lacticaseibacillus casei.
Test [3] has as its target T2, Dihydrofolate reductase (Homo sapiens, UniProt P00374).
T2 sequence (P00374 whole entry): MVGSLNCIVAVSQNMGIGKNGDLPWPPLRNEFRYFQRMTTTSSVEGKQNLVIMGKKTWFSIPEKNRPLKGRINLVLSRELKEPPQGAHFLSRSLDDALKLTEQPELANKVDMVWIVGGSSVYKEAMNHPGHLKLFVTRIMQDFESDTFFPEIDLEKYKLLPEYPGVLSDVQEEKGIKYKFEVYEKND
Description: Inhibitory activity against dihydro folate reductase from human recombinant sources.

The target of test [4] is Thymidylate synthase (Homo sapiens, UniProt P04818). Kind of test: Inhibitory activity against thymidylate Synthase from human recombinant sources.
Test [5] deals with CCRF-CEM. Kind of test: Growth inhibition against Human leukemic cell line(CCRF-CEM). Type of test: functional, cell-based. In a few lines: (§1)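 Continuous drug exposure growth assay. CCRF-CEM and its MTX-resistant subline R30dm (1% of parental FPGS activity) cultured as previously reported; A253 and FaDu squamous carcinoma monolayers subcultured in RPMI 1640/10% fetal calf serum. EC50 read visually from plots of percent control growth against log drug concentration. Averages ± range for n = 2, ± SD for n ≥ 3.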

Test [6] has as its system FaDu. Description: Growth inhibition against Human squamous cell line(Fadu). Type of test: functional, cell-based. The essentials:
as §1

In test [7] the test system is FaDu. Kind of test: Protection against the growth inhibition against Human squamous cell line(Fadu). Type of test: functional. Also on record: scale not given: the % may be the effect or the level left.
The subject of test [8] is FaDu. Description: Protection by 10 uM LV against the growth inhibition against Human squamous cell line(Fadu). It counts as functional. Also on record: scale not given: the % may be the effect or the level left.
The target in test [9] is T2, Dihydrofolate reductase. Description: Inhibitory activity against dihydro folate reductase from human CCRF-CEM leukemic cell line.
The subject of test [10] is FaDu. Kind of test: Protection by 50 uM against the Growth inhibition against Human squamous cell line(Fadu). Set-up: scale not given: the % may be the effect or the level left. It counts as functional.
Another test has as its system A253 cell line. Kind of test: Growth inhibition against Human squamous cell line(A 253). Type of test: functional, cell-based. In a few lines:
as §1

Test [11] relates to FaDu. Description: Protection by 50 uM+40 uM against Growth inhibition against Human squamous cell line(Fadu), in the presence of 50 uM hypoxanthine +40 uM thymidine. It counts as functional. Set-up: scale not given: the % may be the effect or the level left.
Test [12] deals with CCRF-CEM. Description: Growth inhibition against Human leukemic cell line (Methotrexate resistant CCRF-CEM). It counts as functional, cell-based. The essentials: as §1
In test [13] the test system is FaDu. Kind of test: Protection by 40 uM against the Growth inhibition against Human squamous cell line(Fadu), in the presence of 40 uM thymidine. Type of test: functional. Set-up: scale not given: the % may be the effect or the level left.
Test [14] has as its system CCRF-CEM. Kind of test: Growth inhibition against Human leukemic cell line(CCRF-CEM) during continuous exposure.

Among the data in ChEMBL document CHEMBL1128698, “5-Arylthio-substituted 2-amino-4-oxo-6-methylpyrrolo[2,3-d]pyrimidine antifolates as thymidylate synthase inhibitors and antitumor agents” (J Med Chem, 1995) are IC50, EC50 and Control values, retold here.

A value given as a limit tells only on which side of the number the result lay.

Sequence of Dihydrofolate reductase (Lactobacillus casei, UniProt P00381) (P00381 whole entry): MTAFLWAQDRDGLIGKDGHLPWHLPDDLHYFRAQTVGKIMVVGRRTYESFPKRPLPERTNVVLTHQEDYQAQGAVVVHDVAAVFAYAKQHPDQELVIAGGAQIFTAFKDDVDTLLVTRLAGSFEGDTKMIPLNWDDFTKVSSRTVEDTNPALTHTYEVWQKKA
Sequence of Thymidylate synthase (Homo sapiens, UniProt P04818) (P04818 whole entry): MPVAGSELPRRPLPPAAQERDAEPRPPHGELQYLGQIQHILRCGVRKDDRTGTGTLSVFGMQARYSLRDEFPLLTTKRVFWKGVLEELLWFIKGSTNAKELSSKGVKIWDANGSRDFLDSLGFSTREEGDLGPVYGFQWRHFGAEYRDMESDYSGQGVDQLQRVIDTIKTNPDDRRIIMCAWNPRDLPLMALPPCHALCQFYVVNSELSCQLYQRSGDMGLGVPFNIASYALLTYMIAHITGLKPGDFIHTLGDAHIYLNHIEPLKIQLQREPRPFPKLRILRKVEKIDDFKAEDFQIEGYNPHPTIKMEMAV

Usually IC50 stands for the concentration at which inhibition is half-maximal. With `CC1=C(Sc2ccncc2)C2C(=O)NC(N)=NC2N1` (centres undefined), the IC50 on Thymidylate synthase [1] was 100000 nM; on Dihydrofolate reductase [2], > 69000 nM; at Dihydrofolate reductase [3] it was > 69000 nM; on Thymidylate synthase [4] it was 340 nM.

Usually EC50 stands for the midpoint of the concentration-response curve. For the molecule `CC1=C(Sc2ccc(C(=O)NC(CCC(=O)O)C(=O)O)cc2)C2C(=O)NC(N)=NC2N1` (centres undefined), the 50% effective concentration (EC50) in the test with CCRF-CEM [5] came out at 450 nM; in the test with FaDu [6] it was 530 nM; with A253 cell line, 3000 nM; with CCRF-CEM [12], 810 nM. In addition, the half-maximal inhibitory concentration (IC50) is 21 nM against Thymidylate synthase [1], 2200 nM against Dihydrofolate reductase [2], 2200 nM on Dihydrofolate reductase [3] and 124 nM against Dihydrofolate reductase [9]. The Control in the test with FaDu [7] was 5%; with FaDu [8], 7%; with FaDu [10] it was 4%; with FaDu [11], 78%; with FaDu [13] it was 83%.

On to `C#CCN(Cc1ccc2[nH]c(N)nc(=O)c2c1)c1ccc(C(=O)NC(CCC(=O)O)C(=O)O)cc1` (centres undefined), for which the EC50 with CCRF-CEM [14] amounted to 720 nM.

With `CN(Cc1cnc2nc(N)nc(N)c2n1)c1ccc(C(=O)N[C@@H](CCC(=O)O)C(=O)O)cc1` [METHOTREXATE], the Control was found to be 2% in the test with FaDu [7]; 114% in the test with FaDu [8]; 18% in the test on FaDu [10]; 95% in the test with FaDu [11]; 11% in the test with FaDu [13]. In the test with A253 cell line, this molecule had an EC50 of 13 nM.
